Measured values taken from ChEMBL document CHEMBL5046273, “Development of a Novel, Small-Molecule Brain-Penetrant Histone Deacetylase Inhibitor That Enhances Spatial Memory Formation in Mice” (J Med Chem, 2022).
The source made the active and inactive calls. The rule behind the calls is not given here.

Columns and labels:
Histone deacetylase 1 = Histone deacetylase 1 (Homo sapiens, UniProt Q13547); assay: Inhibition of HDAC1 in human DU-145 cells assessed as increase in histone H3 acetylation after 24 hrs by immunofluorescence microscopy; type: cell-based
DU-145 [1] = assay: Cytotoxicity against human DU-145 cells assessed as reduction in cell viability at 5 to 10 nM incubated for 48 hrs by MTT assay; type: functional, cell-based; details: dose 5-10 nM
How it was run: (§1)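 DU145 cells in DMEM with 10% FBS were seeded at 14 000 cells/well and allowed to adhere for 24 h. Test agents were diluted from 10 mM DMSO stocks (100, 50, 25 µM; 10, 5, 1.25 nM) and applied in triplicate for 48 h at 37 °C, 5% CO2, with DMSO as vehicle. Read-out was 250 µg/mL MTT for 4 h, DMSO solubilization, and A570 with 690 nm reference. Values normalized to DMSO.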

[2] = Toxicity in ip dosed BALB/c mouse assessed as maximum tolerated dose measured after 2 weeks; type: organism-based; details: BALB/c, in vivo
How it was run: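 Healthy BALB/c mice, compound in 20% DMSO/saline, single i.p. dose. One mouse each at 200, 100 and 50 mg/kg, then 25, 12.5 and 6.25 mg/kg if needed, repeated until a tolerated dose was found. Last test repeated once. Mice weighed daily for 8 days; euthanized at >20% weight loss or overt toxicity. Morbidity/mortality followed over 2 weeks; triplicate experiments.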

[3] = target: Histone deacetylase (Homo sapiens) (UniProt Q13547+O15379+Q9UBN7+Q92769+Q9UQL6+Q8WUI4+Q9BY41+Q96DB2+P56524+Q9UKV0+Q969S8); details: DU-145, dose 10.0 nM, time 24.0 hrs
Histone deacetylase 2 [4] = target: T1, Histone deacetylase 2 (Homo sapiens, UniProt Q92769); assay: Inhibition of recombinant human full-length HDAC2 preincubated for 20 mins with DTT followed by enzyme addition and measured after 10 mins by Glo-luminescence assay
How it was run: (§2)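 Compounds were serially diluted and incubated with enzyme for 10 min. HDAC-Glo I/II substrate/developer was then added, and luminescence read after 40 min at 23 °C. IC50 from four-parameter fits from two independent titrations, mean ± SD.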

Histone deacetylase 2 [5] = target: T1, Histone deacetylase 2; assay: Inhibition of recombinant human full-length HDAC2 incubated for 10 mins by Glo-luminescence assay; how it was run: as §2
DU-145 [6] = assay: Cytotoxicity against human DU-145 cells assessed as reduction in cell viability at 0.00125 to 100 uM incubated for 48 hrs by MTT assay; type: functional, cell-based; details: dose 0.00125-100 µM; how it was run: as §1

T1 sequence (Q92769 whole entry): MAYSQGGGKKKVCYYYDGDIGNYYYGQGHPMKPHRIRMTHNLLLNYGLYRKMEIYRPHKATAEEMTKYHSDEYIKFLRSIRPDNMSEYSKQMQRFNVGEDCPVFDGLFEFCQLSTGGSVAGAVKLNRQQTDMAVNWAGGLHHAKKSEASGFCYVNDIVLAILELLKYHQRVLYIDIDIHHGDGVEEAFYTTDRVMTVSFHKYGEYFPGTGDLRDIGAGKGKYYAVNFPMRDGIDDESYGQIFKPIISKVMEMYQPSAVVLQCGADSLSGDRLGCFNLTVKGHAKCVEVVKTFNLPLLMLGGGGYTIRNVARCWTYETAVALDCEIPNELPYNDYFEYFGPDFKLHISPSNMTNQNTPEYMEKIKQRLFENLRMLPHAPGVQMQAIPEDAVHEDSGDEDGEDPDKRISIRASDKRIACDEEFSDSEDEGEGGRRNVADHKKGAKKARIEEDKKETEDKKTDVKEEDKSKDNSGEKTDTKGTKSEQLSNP
Chain of Histone deacetylase 1 (Q13547 whole entry): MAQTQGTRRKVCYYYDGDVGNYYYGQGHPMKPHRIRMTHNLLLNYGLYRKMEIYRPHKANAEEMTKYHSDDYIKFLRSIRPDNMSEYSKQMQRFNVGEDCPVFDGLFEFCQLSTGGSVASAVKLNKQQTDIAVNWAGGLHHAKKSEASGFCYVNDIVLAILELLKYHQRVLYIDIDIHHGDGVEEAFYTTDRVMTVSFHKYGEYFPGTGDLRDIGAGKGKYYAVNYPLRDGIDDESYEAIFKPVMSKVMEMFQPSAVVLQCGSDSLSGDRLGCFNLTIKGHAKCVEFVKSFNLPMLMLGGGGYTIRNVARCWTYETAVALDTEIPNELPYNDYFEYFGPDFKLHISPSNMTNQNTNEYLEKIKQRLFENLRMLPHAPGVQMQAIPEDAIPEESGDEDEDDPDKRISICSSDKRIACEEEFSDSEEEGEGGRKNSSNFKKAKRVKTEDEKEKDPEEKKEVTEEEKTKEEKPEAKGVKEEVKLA

IC50 (Histone deacetylase 2 [4])	IC50 (Histone deacetylase 2 [5])	SMILES	IC50 (Histone deacetylase 1)	Activity (DU-145 [1])	MTD at 336 h [2]	inhibition [3]	Activity (DU-145 [6])
		C/C=C1\NC(=O)[C@H]2CSSCC/C=C/[C@H](CC(=O)N[C@H](C(C)C)C(=O)N2)OC(=O)[C@H](C(C)C)NC1=O [ROMIDEPSIN]	0.0014 µM	Active	> 200 mg/kg	Active	
11 µM	140 µM	CCCC[C@@H](NC(=O)CC(O)/C=C/CCSSCC/C=C/C(O)CC(=O)N[C@H](CCCC)C(=O)O)C(=O)O (some centres undefined)					
25 µM	105 µM	O=C(CC(O)/C=C/CCSSCC/C=C/C(O)CC(=O)Nc1ccccc1)Nc1ccccc1 (centres undefined)					inactive
